Where a SMILES comes first, the peptide text is derived from it. [ ]: non-standard residue; d: D form. Cha = N[C@@H](CC1CCCCC1)C(=O)O; βAla = NCCC(=O)O
Tests used:
Substance-K receptor [1] = biological target: T1, Substance-K receptor (Mesocricetus auratus, UniProt P51144); assay: Tested for antagonist activity at NK-2 tachykinin receptors in hamster trachea; assay type: functional; settings: for Kb: read-out: pA2 (converted)
T1 sequence (P51144 whole entry): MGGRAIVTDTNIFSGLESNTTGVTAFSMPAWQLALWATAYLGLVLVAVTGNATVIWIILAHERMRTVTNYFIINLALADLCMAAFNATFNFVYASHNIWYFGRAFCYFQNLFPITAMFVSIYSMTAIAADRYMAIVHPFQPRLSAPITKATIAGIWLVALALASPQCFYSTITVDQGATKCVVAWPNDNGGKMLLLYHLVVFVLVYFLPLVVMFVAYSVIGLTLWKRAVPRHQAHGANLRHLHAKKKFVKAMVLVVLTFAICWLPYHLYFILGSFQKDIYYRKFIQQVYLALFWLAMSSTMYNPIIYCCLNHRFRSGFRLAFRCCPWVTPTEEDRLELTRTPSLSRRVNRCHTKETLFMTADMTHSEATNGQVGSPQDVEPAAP
In short: (§1)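 Isolated tissues from male New Zealand rabbits (2.5-3 kg) or male Syrian golden hamsters (90-130 g). Endothelium-denuded pulmonary artery strips (rabbit) or tracheal rings (hamster) were used for isometric tension in oxygenated (96% O2/4% CO2) Krebs. Thiorphan, captopril and bestatin were added 15 min before agonist. Cumulative NKA curves were repeated after 15 min antagonist incubation, with one concentration per experiment and at least three concentrations. pA2 came from constrained Schild plots (≥9 experiments).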

Substance-K receptor [2] = biological target: T2, Substance-K receptor (Oryctolagus cuniculus, UniProt P79218); assay: Antagonist activity at NK-2 tachykinin receptors in rabbit pulmonary artery; assay type: functional; settings: for Kb: read-out: pA2 (converted); in short: as §1
T2 sequence (P79218 whole entry): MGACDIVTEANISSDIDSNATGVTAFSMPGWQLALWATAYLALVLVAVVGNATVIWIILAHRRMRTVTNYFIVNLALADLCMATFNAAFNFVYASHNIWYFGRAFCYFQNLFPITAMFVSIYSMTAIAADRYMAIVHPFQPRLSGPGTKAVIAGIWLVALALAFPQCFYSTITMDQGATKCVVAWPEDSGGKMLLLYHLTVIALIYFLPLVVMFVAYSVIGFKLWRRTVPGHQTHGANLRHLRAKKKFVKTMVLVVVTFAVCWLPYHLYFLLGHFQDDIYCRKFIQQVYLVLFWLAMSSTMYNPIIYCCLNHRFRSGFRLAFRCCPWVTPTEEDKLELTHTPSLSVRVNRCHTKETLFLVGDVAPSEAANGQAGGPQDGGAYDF

[3] = biological target: T3, Substance-K receptor (Oryctolagus cuniculus) (UniProt P79218); settings: filed as agonist
T3 sequence (whole entry): T2 sequence (P79218 whole entry)

[4] = biological target: T3, Substance-K receptor (Oryctolagus cuniculus)
[5] = Tested for capacity factors by reversed phase HPLC (C18, solvent system 1)
Substance-K receptor [6] = biological target: T2, Substance-K receptor; assay: Tested for antagonist activity at NK-2 tachykinin receptors in rabbit pulmonary artery; settings: read-out: pA2 (converted)

Compound	Kb (Substance-K receptor [1])	Kb (Substance-K receptor [2])	k' [5]	other results
CC(C)C[C@@H]1CN[C@@H](CC(=O)O)C(=O)N[C@@H](CCC(N)=O)C(=O)N[C@@H](Cc2c[nH]c3ccccc23)C(=O)N[C@@H](Cc2ccccc2)C(=O)NCCC(=O)N1	67.6 nM	1070 nM	–	–
CC(C)C[C@@H]1CN[C@@H](CC(N)=O)C(=O)N[C@H](CCC(N)=O)C(=O)N[C@@H](Cc2c[nH]c3ccccc23)C(=O)N[C@H](Cc2ccccc2)C(=O)NCCC(=O)N1	–	–	7.7	–
CC(C)C[C@@H]1CN[C@@H](CC(N)=O)C(=O)N[C@@H](CCC(N)=O)C(=O)N[C@@H](Cc2c[nH]c3ccccc23)C(=O)N[C@@H](Cc2ccccc2)C(=O)NCCC(=O)N1	110 nM	692 nM	–	–
CC(C)C[C@@H]1CN[C@@H](Cc2ccc3ccccc3c2)C(=O)N[C@@H](CCC(N)=O)C(=O)N[C@@H](Cc2c[nH]c3ccccc23)C(=O)N[C@@H](Cc2ccccc2)C(=O)NCCC(=O)N1	–	–	–	pA2 (Substance-K receptor [1]): 8.79; pA2 (Substance-K receptor [2]): 7.37
CSCC[C@@H]1NC[C@@H](CC(C)C)NC(=O)CCNC(=O)[C@@H](Cc2ccccc2)NC(=O)[C@H](Cc2c[nH]c3ccccc23)NC(=O)[C@@H](CCC(N)=O)NC1=O	–	–	9.6	–
CC(C)C[C@@H]1CN[C@@H](CC2CCCCC2)C(=O)N[C@H](CCC(N)=O)C(=O)N[C@@H](Cc2c[nH]c3ccccc23)C(=O)N[C@H](Cc2ccccc2)C(=O)NCCC(=O)N1	–	–	11.6	–
CC(C)C[C@@H]1CN[C@@H](CC(C)C)C(=O)N[C@H](CCC(N)=O)C(=O)N[C@@H](Cc2c[nH]c3ccccc23)C(=O)N[C@H](Cc2ccccc2)C(=O)NCCC(=O)N1	–	–	9.9	–
CC(C)C[C@@H]1CN[C@@H](CCCCN)C(=O)N[C@@H](CCC(N)=O)C(=O)N[C@@H](Cc2c[nH]c3ccccc23)C(=O)N[C@@H](Cc2ccccc2)C(=O)NCCC(=O)N1	309 nM	–	–	–
CC(C)C[C@@H]1CN[C@@H](CCC(=O)NCc2ccccc2)C(=O)N[C@H](CCC(N)=O)C(=O)N[C@@H](Cc2c[nH]c3ccccc23)C(=O)N[C@H](Cc2ccccc2)C(=O)NCCC(=O)N1	–	–	11.1	–
CC(C)C[C@@H]1CN[C@@H](CCCCNC(=O)OCc2ccccc2)C(=O)N[C@@H](CCC(N)=O)C(=O)N[C@@H](Cc2c[nH]c3ccccc23)C(=O)N[C@@H](Cc2ccccc2)C(=O)NCCC(=O)N1	6.76 nM	129 nM	–	–
CC(C)C[C@@H]1CN(C)[C@@H](CC2CCCCC2)C(=O)N[C@@H](CCC(N)=O)C(=O)N[C@@H](Cc2c[nH]c3ccccc23)C(=O)N[C@@H](Cc2ccccc2)C(=O)NCCC(=O)N1	3.8 nM	117 nM	–	–
CC(C)C[C@@H]1CN[C@@H](CC2CCCCC2)C(=O)N[C@@H](CCC(N)=O)C(=O)N[C@@H](Cc2c[nH]c3ccccc23)C(=O)N[C@@H](Cc2ccccc2)C(=O)NCCC(=O)N1	0.871 nM	–	–	Kb (Substance-K receptor [6]): 38.9 nM
CC(C)C[C@@H]1CN[C@@H](CCC(=O)NCc2ccccc2)C(=O)N[C@@H](CCC(N)=O)C(=O)N[C@@H](Cc2c[nH]c3ccccc23)C(=O)N[C@@H](Cc2ccccc2)C(=O)NCCC(=O)N1	0.55 nM	15.5 nM	–	–

Second part, led by results:

Kb (Substance-K receptor [1])	Kb (Substance-K receptor [2])	k' [5]	Compound	other results
–	–	6.8	CC(C)C[C@@H]1CN[C@@H](CCCCN)C(=O)N[C@H](CCC(N)=O)C(=O)N[C@@H](Cc2c[nH]c3ccccc23)C(=O)N[C@H](Cc2ccccc2)C(=O)NCCC(=O)N1	pA2 [3]: Agonist; pD2 [4]: 5.96
31.6 nM	1450 nM	–	CC(C)C[C@@H]1NC(=O)CCNC(=O)[C@H](Cc2ccccc2)NC(=O)[C@H](Cc2c[nH]c3ccccc23)NC(=O)[C@H](CCC(N)=O)NC(=O)[C@H](CC2CCCCC2)NC1=O (cyclo([Cha]QWF[βAla]L))	–
–	–	11.9	CC(C)C[C@@H]1CN[C@@H](CCCCNC(=O)OCc2ccccc2)C(=O)N[C@H](CCC(N)=O)C(=O)N[C@@H](Cc2c[nH]c3ccccc23)C(=O)N[C@H](Cc2ccccc2)C(=O)NCCC(=O)N1	–
–	–	10.5	CC(C)C[C@@H]1CN[C@@H](Cc2ccccc2)C(=O)N[C@H](CCC(N)=O)C(=O)N[C@@H](Cc2c[nH]c3ccccc23)C(=O)N[C@H](Cc2ccccc2)C(=O)NCCC(=O)N1	–
–	–	12	CC(C)C[C@@H]1CN[C@@H](Cc2ccc3ccccc3c2)C(=O)N[C@H](CCC(N)=O)C(=O)N[C@@H](Cc2c[nH]c3ccccc23)C(=O)N[C@H](Cc2ccccc2)C(=O)NCCC(=O)N1	–
15.8 nM	112 nM	–	CC(C)C[C@@H]1CN[C@@H](CC(C)C)C(=O)N[C@@H](CCC(N)=O)C(=O)N[C@@H](Cc2c[nH]c3ccccc23)C(=O)N[C@@H](Cc2ccccc2)C(=O)NCCC(=O)N1	–
–	–	7.9	CC(C)C[C@@H]1CN[C@@H](CC(=O)O)C(=O)N[C@H](CCC(N)=O)C(=O)N[C@@H](Cc2c[nH]c3ccccc23)C(=O)N[C@H](Cc2ccccc2)C(=O)NCCC(=O)N1	–
–	–	13.1	CC(C)C[C@@H]1CN(C)[C@@H](CC2CCCCC2)C(=O)N[C@H](CCC(N)=O)C(=O)N[C@@H](Cc2c[nH]c3ccccc23)C(=O)N[C@H](Cc2ccccc2)C(=O)NCCC(=O)N1	–
12.9 nM	224 nM	–	CSCC[C@@H]1NC[C@@H](CC(C)C)NC(=O)CCNC(=O)[C@H](Cc2ccccc2)NC(=O)[C@H](Cc2c[nH]c3ccccc23)NC(=O)[C@H](CCC(N)=O)NC1=O	–
18.6 nM	79.4 nM	–	CC(C)C[C@@H]1CN[C@@H](Cc2ccccc2)C(=O)N[C@@H](CCC(N)=O)C(=O)N[C@@H](Cc2c[nH]c3ccccc23)C(=O)N[C@@H](Cc2ccccc2)C(=O)NCCC(=O)N1	–

Source: ChEMBL document CHEMBL1127378, “Influence of lipophilicity on the biological activity of cyclic pseudopeptide NK-2 receptor antagonists” (J Med Chem, 1994)
